Assay outcomes: PubChem, several laboratories
APP 5'UTR act: activators of APP 5'UTR luciferase reporter, primary screen, SH-SY5Y cells; SH-SY5Y APP 5'UTR luciferase reporter, luminescence; zero percent = DMSO vehicle wells; activation, % at 2 µM; 190,000 tested, 1% active;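 active means activation above a set limit, based on mean plus 3 SD of controls, cut at about 140% in these data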
NF-kB neuron act: activators of NF-kB expression in neurons, primary screen, cell-based, HTS; human neuronal cells, NF-kB reporter expression; stronger effect = higher value; fold change at 12.5 µM; 190,000 tested, 1.6% active; AID 1239, 2008; in the data active means fold change above about 3.3
STAT3 act: IL-6 driven STAT3 reporter potentiators, primary screen, U3A cells, luciferase, luminescence, MLSCN library; IL-6 STAT3-luciferase reporter; 100% = signal with IL-6 EC80 alone; 190,000 tested, 0.91% active; activation (% of control), % at 5.6 µM;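 active means activation above the screen-wide mean of compound activation plus 3 SD, cut at about 130% in these data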;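 further: 0% = background luminescence of wells with medium and substrate only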
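Material: STAT3-luciferase reporter U3A cells; Probe or stimulus: IL-6 (33 ng/mL); Incubation: compound pre-incubation 1 h before IL-6, then 6 h stimulation at 37 °C; Technique: luminescence from STAT3-driven luciferase reporter; Evaluation: % activation versus median of IL-6-stimulated wells; Controls: IL-6-only high control.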
STAT1 activator: STAT1 signaling activators, primary screen, cell-based, HTS, luciferase reporter. NIH 3T3 STAT1-luciferase reporter, IFN-gamma, luminescence; 100% = IFN-gamma alone, no compound. activation (% of control), % at 5.5 µM. 200,000 tested, 2.6% active;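 active means activation above the screen-wide mean activation plus 3 SD, cut at about 130% in these data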;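 further: raw ratio to IFN-gamma control signal so 100% means no change and 0% no light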
STAT3 blocker: IL-6 driven STAT3 reporter inhibitors, primary screen, U3A cells, luciferase, luminescence, MLSCN library; IL-6 STAT3-luciferase reporter; host cell line lacks STAT1; inhibition, % at 5.5 µM; 190,000 tested, 0.89% active; AID 862, 2007;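 active means inhibition above the mean inhibition across all screened compounds plus 3 SD, cut at about 44% in these data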;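 further: 0% = DMSO only wells and 100% = 100 µM nifuroxazide control wells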
STAT1 inh: STAT1 signaling inhibitors, primary screen, cell-based, HTS, luciferase reporter; NIH 3T3 STAT1-luciferase reporter, IFN-gamma, luminescence; inhibition, % at 5.5 µM; 200,000 tested, 0.35% active; AID 920, 2007;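 active means inhibition above a set limit, the mean inhibition across all tested compounds plus 3 SD, cut at about 34% in these data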;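 further: 0% = IFN-gamma with DMSO and 100% = IFN-gamma with 300 µM nifuroxazide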
STAT1 activ conf: STAT1 signaling activators, confirmation, cell-based, HTS, luciferase reporter | 1,200 tested, 97% active | shares compounds with STAT1 activator | NIH 3T3 STAT1-luciferase reporter, IFN-gamma potentiation, luminescence; 100% = IFN-gamma EC80 alone, no compound | AID 1262, 2008 | activation (% of control), % at 5.7 µM;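 active means activation above a set limit carried over from the earlier primary STAT1 screen, cut at about 140% in these data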;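 further: simple ratio to median IFN-gamma plus DMSO wells so 0% means no light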
NFkB act STAT1ct: NF-kB reporter activators, TNF-alpha stimulated, counter-screen for STAT1 activator project, cell-based, HEK293T, luciferase luminescence | 100% = TNF-alpha with vehicle only | 1,200 tested, 43% active | activation (% of control), % at 5.7 µM | shares compounds with STAT1 activator;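 active means activation above the mean of solvent-only control wells plus 3 SD, set per campaign, cut at about 130% in these data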;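 further: TNF-alpha given at a submaximal dose yielding about 80% of full reporter signal; values are well signal over median control so 100% means no change and 0% no light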
STAT3 act 2: STAT3 reporter activation by STAT1 hits, confirmation, counter-screen for STAT1 activator project, U3A cells, luciferase, luminescence | shares compounds with STAT1 activator | IL-6; cells lack STAT1; 100 = IL-6 alone, no compound effect | activation (% of control), % at 5.7 µM | 1,200 tested, 46% active | AID 1316, 2008;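 active means activation above the solvent-only control well mean plus 3 SD, set per plate batch, cut at about 110% in these data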;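 further: 0% = no luminescence and 100% = median IL-6 plus DMSO wells; higher means more STAT3 reporter activation so hits are non-selective activators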
* = called active by the depositor; . = no result given. This is a sample that favours compounds with a hit; in the whole collection about 4.9% have one here.

SMILES	APP 5'UTR act	NF-kB neuron act	STAT3 act	STAT1 activator	STAT3 blocker	STAT1 inh	STAT1 activ conf	NFkB act STAT1ct	STAT3 act 2
CCC(=O)Nc1ccc(/C(C)=N/NC(=O)c2c(Br)c(C)nn2C)cc1	-7	0.88	100	91	0	10	.	.	.
Cc1ccc(NC(=O)c2noc3c2CCCCC3)cc1	140*	8.1*	92	156*	13	-61	243*	136*	105
Cc1nc(NC(=O)c2csc3ccccc23)sc1C	151*	7.5*	96	176*	10	-83	256*	137*	111*
CN(C)c1cc(N/N=C/c2ccc(Cl)cc2)nc(N(C)C)n1	15	1.2	121	94	-19	8	.	.	.
CC(=O)Nc1ccc(Oc2ccc(-c3noc(C)n3)cc2)cc1	4	1.2	100	106	0	-1	.	.	.
Cc1cccnc1NC(=S)Nc1ccc(Br)cc1Cl	105	1.1	102	154*	2	-64	198*	143*	105
Oc1c(C2=NCCNC(C(F)(F)F)=C2)ccc2ccccc12	133	6*	104	199*	4	-111	222*	147*	114*
COc1cccc(NC(=O)COC(=O)c2nc3nccc(C)n3n2)c1	8	1.4	100	99	5	1	.	.	.
CCc1ccc(C2=NN(CCC(=O)NC(C)CCc3ccccc3)C(=O)CC2)cc1 (stereo not drawn)	-6	1.3	91	95	14	5	.	.	.
Cc1nc2cc(NC(=O)N3c4ccccc4CC3C)ccc2n1C (stereo not drawn)	.	4*	73	151*	35	-35	218*	132	132*
Cc1ccc(/C=N/Nc2nc3ccccc3[nH]2)s1	135*	3.8*	121	157*	-18	-63	190*	149*	121*
Cc1cccc2cc3c(N)c(C(=O)N4CCOCC4)sc3nc12	-85	1.2	105	157*	3	-62	160*	113	124*
COc1ccc(CNc2ccc3c(c2)nc(C)n3C)cc1	85	1.7	92	151*	11	-55	168*	127	116*
CCn1c(SCC(=O)NCc2ccco2)nc2ccccc2c1=O	-11	1.1	97	95	6	3	.	.	.
O=C(COC(=O)c1ccc(O)cc1)NCC1CCCO1 (stereo not drawn)	-8	1	114	97	-16	2	.	.	.
Cc1ccc(-n2nc(C)c(/C=N/n3c(C)n[nH]c3=S)c2Cl)cc1	15	1.1	85	101	21	-1	.	.	.
Cc1ccccc1Cn1ccc(NC(=O)c2cc3ncc(Br)cn3n2)n1	-11	1.1	97	95	10	4	.	.	.
O=C(Nc1nccs1)c1ccc(-c2ccc([N+](=O)[O-])cc2)o1	103	1.7	81	151*	26	-58	183*	130	96
O=C(O)c1ccc(N=NN2CCCCCC2)cc1	84	1.8	105	157*	-9	-64	166*	116	120*
O=C(c1ccc(Cl)c(Cl)c1)c1cnc(Nc2ccccc2)s1	1	1.2	96	95	12	6	.	.	.
Cc1ccc(C2=Nc3cccnc3C(c3ccccc3)=NN2)cc1	113	2.6	110	156*	-9	-63	202*	143*	115*
COc1cccc(N/C=C/C(=O)c2ccc(Cl)cc2)c1	198*	6.4*	86	180*	19	-91	239*	115	96
Cc1ncsc1C(=O)Nc1nc2c(s1)CCCC2	101	3.2	87	154*	18	-59	175*	124	105
Clc1ccc(-n2ncc3c(N4CCCC4)ncnc32)cc1	161*	0.74	89	184*	12	-95	207*	84	87
Cc1c(NC(=O)c2ccc(-c3ccc([N+](=O)[O-])cc3Cl)o2)c(=O)n(-c2ccccc2)n1C	-24	0.96	76	99	32	1	.	.	.
SMILES	APP 5'UTR act	NF-kB neuron act	STAT3 act	STAT1 activator	STAT3 blocker	STAT1 inh	STAT1 activ conf	NFkB act STAT1ct	STAT3 act 2
CN(CC(=O)NCCc1ccc(F)cc1)Cc1cccc(Cl)c1	4	1	104	100	-4	-3	.	.	.
S=C(Nc1ccccn1)c1ccccn1	71	20*	88	153*	17	-58	178*	124	112*
Cc1ccc(-n2nnc(-c3ccnc4ccccc34)n2)cc1	111	4.2*	.	156*	.	-58	183*	136*	104
O=S(=O)(Nc1cccc(-c2cn3cccnc3n2)c1)c1ccc(Cl)cc1	9	1.1	101	98	0	3	.	.	.
O=C(Nc1nc2c(s1)CCCC2)c1ccc(Br)s1	146*	6.1*	86	166*	21	-74	256*	138*	104
O=c1[nH][nH]c(C(F)(F)F)c1/C=N/N1CCOCC1	-4	1	105	107	1	-9	.	.	.
CC(C)c1ccccc1-n1c(SCc2cc(=O)oc3ccc4ccccc4c23)nnc1-c1cccnc1	-3	0.64	103	100	-4	0	.	.	.
COc1ccc(-c2cc(-c3cc(OC)ccc3O)[nH]n2)cc1	98	2.8	105	114	-10	-15	.	.	.
CCOc1ccccc1C(=O)Nc1ccsc1C(=O)OC	-85	1.5	101	104	-3	-5	.	.	.
CCCCc1ccc(-c2ccc(Br)cc2)nc1	125	6*	85	155*	20	-65	223*	126	97
Cc1nc2c(ccc3nc(NC(=O)c4ccc5c(c4)OCCO5)sc32)s1	123	5.4*	72	168*	35	-75	230*	129	104
COC(=O)C1CCN(C(=O)CSc2ccccc2)CC1	-10	1.2	106	103	-7	-4	.	.	.
